Assay [1] has as its system LNCaP. Put plainly: Antineoplastic activity against human LNCAP cells after 72 hrs by MTT assay. The assay is classed as functional, cell-based. Summed up: (§1)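 LNCaP and PC-3 human prostate cancer cells were exposed to compound for 24, 48 or 72 h, and growth was read as the change in MTT staining. IC50 was calculated from 3–5 experiments, each run in duplicate on separate cell passages.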
A general note: Formazan colour is commonly taken as a measure of viable cells.

Assay [2] concerns LNCaP. The assay is described as follows: Antineoplastic activity against human LNCAP cells after 48 hrs by MTT assay. The assay is classed as functional, cell-based. Summed up: as §1
Assay [3] deals with LNCaP. Put plainly: Antineoplastic activity against human LNCAP cells after 24 hrs by MTT assay. The assay is classed as functional, cell-based. Summed up: as §1
The test system of assay [4] is PC-3. The assay is described as follows: Antineoplastic activity against human PC3 cells after 24 hrs by MTT assay. The class given is functional, cell-based. Conditions: PC-3, 24 h. Summed up: as §1
Assay [5] concerns PC-3. Put plainly: Antineoplastic activity against human PC3 cells after 48 hrs by MTT assay. The assay is classed as functional, cell-based. As to conditions: PC-3, 48 h. Summed up:
as §1

The subject of assay [6] is PC-3. The assay is described as follows: Antineoplastic activity against human PC3 cells after 72 hrs by MTT assay. Conditions: PC-3, 72 h. The assay is classed as functional, cell-based. Summed up: as §1
The species named for assay [7] is Rattus norvegicus. The assay is described as follows: Inhibition of iPLA2beta in rat kidney cytosol using arachidonoyl thio-phosphatidylcholine as substrate up to 100 uM after 0.5 hrs by spectrophotometry. The assay is classed as tissue-based. Summed up:
(§2)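 Cytosolic fractions were preincubated with compound at 0–100 μM for 0.5 h. Arachidonoyl thiophosphatidylcholine, a hydrolysable thioester probe of PLA2 activity, was then added to follow enzyme activity.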

Assay [8] deals with LNCaP. The assay is described as follows: Cell cycle arrest in human LNCAP cells assessed as decrease in G2/M phase cells at 5 uM after 24 hrs by PI-based flow cytometric analysis relative to control. The class given is functional. Summed up:
(§3)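 LNCaP cells were treated for 24 h at 5 or 10 μM. Cells were stained with propidium iodide and analysed by flow cytometry for the percentages in G1, S and G2/M phases, compared with control.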
For orientation: Flow cytometry measures light scatter and fluorescence of single cells or particles in a stream.

Assay [9] deals with LNCaP. Put plainly: Cell cycle arrest in human LNCAP cells assessed as decrease in S phase cells at 10 uM after 24 hrs by PI-based flow cytometric analysis relative to control. The class given is functional. Summed up:
as §3

Assay [10] relates to LNCaP. The assay is described as follows: Induction of necrosis in human LNCAP cells at 5 uM after 72 hrs by phase-contrast microscopic analysis. The class given is functional, cell-based. Summed up: (§4)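 LNCaP cells were treated at 5 μM for 72 h. Cells were inspected by eye under phase-contrast microscopy for changes in shape and differentiation, death, and signs of apoptosis or necrosis, compared with a DMSO vehicle control.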

The test system of assay [11] is LNCaP. The assay is described as follows: Induction of apoptosis in human LNCAP cells at 5 uM after 72 hrs by phase-contrast microscopic analysis. The class given is functional, cell-based. Summed up:
as §4

The test system of assay [12] is LNCaP. The assay is described as follows: Cell cycle arrest in human LNCAP cells assessed as increase in G1 phase cells at 10 uM after 24 hrs by PI-based flow cytometric analysis relative to control. The assay is classed as functional. Summed up:
as §3

Assay [13] relates to LNCaP. Put plainly: Cell cycle arrest in human LNCAP cells assessed as decrease in S phase cells at 5 uM after 24 hrs by PI-based flow cytometric analysis relative to control. The assay is classed as functional. Summed up:
as §3

Assay [14] has as its system LNCaP. The assay is described as follows: Cell cycle arrest in human LNCAP cells assessed as increase in G1 phase cells at 5 uM after 24 hrs by PI-based flow cytometric analysis relative to control. The class given is functional. Summed up:
as §3

For assay [15], the system named is PC-3. The assay is described as follows: Antineoplastic activity against human PC3 cells at 14 to 34 uM by MTT assay. The assay is classed as functional, cell-based. As to conditions: TDE = time-dependent effect. Summed up:
as §1

For assay [16], the system named is LNCaP. The assay is described as follows: Cytotoxicity against human LNCAP cells assessed as change in cell differentiation at 5 uM after 72 hrs by phase-contrast microscopic analysis. The class given is functional, cell-based. Summed up: as §4
The species entered for assay [17] is Rattus norvegicus. The assay is described as follows: Inhibition of iPLA2beta in rat kidney cytosol using arachidonoyl thio-phosphatidylcholine as substrate after 0.5 hrs by spectrophotometry. The assay is classed as tissue-based. Summed up: as §2
Assay [18] relates to LNCaP. Put plainly: Cytotoxicity against human LNCAP cells assessed as change in cell shape at 5 uM after 72 hrs by phase-contrast microscopic analysis. The class given is functional, cell-based. Summed up:
as §4

Assay [19] deals with LNCaP. Put plainly: Cytotoxicity against human LNCAP cells assessed as cell death at 5 uM after 72 hrs by phase-contrast microscopic analysis. The class given is functional, cell-based. Summed up:
as §4

Assay [20] deals with LNCaP. The assay is described as follows: Antineoplastic activity against human LNCAP cells at 5 to 13 uM by MTT assay. The class given is functional, cell-based. Conditions: TDE = time-dependent effect. Summed up:
as §1

Structures are written as SMILES. pIC50: −log10 of the molar value. Active and inactive are the calls of the source. The rule behind the calls is not given here.

Take `C#CCN1C/C(=C\I)OC(=O)[C@@H]1c1ccccc1`: the pIC50 (in general, the negative decadic logarithm of the IC50, by convention in mol/L) in assay [1] was 4.70; in [2], 4.64; in assay [3] it was 4.59; in [4], 4.68; in [5], 4.68; in assay [6], 4.60.

For `O=C1O/C(=C/Br)CC[C@H]1c1cccc2ccccc12`, in [7], the inhibition result is “Active”.

As for `C#CCN1C/C(=C\Br)OC(=O)[C@H]1c1ccccc1`, the result in assay [8], in [9], in [10], in assay [11], in assay [12] and in assay [13] was Active. Also, the outcome in [14] was Active. Moreover, the pIC50 is 5.52 in assay [1]; 5.22 in [2]; 5.22 in assay [3]; 5.10 in assay [4]; 5.22 in [5]; 5.52 in assay [6]. Also, the inhibition entry in assay [7] is “inactive”.

For `C#CCN1C/C(=C\Br)OC(=O)[C@@H]1c1ccccc1`, the result in assay [8], in assay [9], in assay [12], in [13] and in [14] was Active. For the same molecule, the pIC50 in assay [1] is 5.52; in assay [2], 5.52; in assay [3], 5.10; in assay [4], 4.82; in assay [5], 4.89; in [6], 5.30. Besides, in assay [7], the inhibition result is “Active”.

Take `O=C1O/C(=C/Br)CCC1c1cccc2ccccc12` (racemic) [BROMOENOL LACTONE]: the outcome in assay [8], in assay [9], in assay [12], in [13] and in assay [14] was Active. Moreover, the negative logarithm of the IC50 (pIC50) in assay [1] was 5.05; in assay [2] it was 5.30; in assay [3], 4.89; in [4], 4.47; in [5], 4.59; in assay [6], 4.85. Also, the Activity entry in [15] and in assay [20] was “tde” in each case. For the same molecule, the outcome in [16], in [18] and in assay [19] was inactive. In assay [17], the inhibition result was “Dose-dependent effect”.

Regarding `O=C1O/C(=C/Br)CCC1c1ccccc1` (racemic), the result in assay [8], in [9], in assay [12], in [13] and in [14] was Active. For the same molecule, the pIC50 in assay [1] was 5.40; in assay [2] it was 5.30; in assay [3] it was 4.51; in assay [4], 4.57; in assay [5], 5.00; in assay [6], 5.22. Further, the result in [16], in assay [18] and in assay [19] was inactive. In assay [17], the inhibition entry is “Dose-dependent effect”.

On to `O=C1O/C(=C/Br)CN(Cc2ccccc2)[C@H]1c1ccccc1`, for which the negative logarithm of the IC50 (pIC50) was 5.52 in assay [1]; 5.40 in assay [2]; 5.52 in [3]; 5.40 in assay [4]; 6.00 in assay [5]; 5.40 in assay [6].

Turning to `O=C1CCC/C(=C\I)O1`, the negative-log IC50 (pIC50) in [1] was 5.15; in assay [2], 5.30; in [3], 5.05; in assay [4], 4.49; in [5], 4.82; in assay [6] it was 4.80.

Consider `O=C1CCC/C(=C\Br)O1`, for which the pIC50 in [1] is 5.30; in [2], 5.30; in assay [3], 5.00; in [4], 4.72; in assay [5], 4.64; in [6], 4.85.

Regarding `C#CCN1CC(=O)O/C(=C/Br)C1`, the negative-log IC50 (pIC50) is 4.55 in assay [1]; 4.54 in [2]; 4.60 in [3]; 4.89 in assay [4]; 5.00 in assay [5]; 5.15 in assay [6].

In the case of `C#CCN1C/C(=C\Br)OC(=O)[C@@H]1Cc1ccccc1`, the negative-log IC50 (pIC50) in assay [1] is 4.49; in assay [2], 4.59; in [3], 4.39; in assay [4], 4.48; in assay [5], 4.24; in assay [6], 4.41.

The values are drawn from ChEMBL document CHEMBL2086393, “Haloenol pyranones and morpholinones as antineoplastic agents of prostate cancer” (Bioorg Med Chem Lett, 2012).
